The results in this text go back to ChEMBL document CHEMBL4118244, “Design, synthesis and biological evaluation of benzofuran appended benzothiazepine derivatives as inhibitors of butyrylcholinesterase and antimicrobial agents” (Bioorg Med Chem, 2018).

≈ marks a conversion by molar mass, not a printed value. Calls of active or inactive are those of the source. No cut-off for these calls is given here.

Assay [1] has as its target Acetylcholinesterase (Electrophorus electricus) (UniProt O42275). As to the kind of experiment: Inhibition of electric eel AChE using acetylthiocholine iodide as substrate pretreated for 15 mins followed by substrate addition measured for 6 mins by Ellman's method. The procedure, abridged: (§1)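 Ellman spectrophotometric assay in 0.1 M phosphate buffer pH 8.0 with DTNB, 25 °C. AChE (electric eel, Type V-S) or BChE was preincubated 15 min with compound before adding acetylthiocholine iodide or butyrylthiocholine iodide, respectively. Absorbance change at 412 nm was read for 6 min. Five concentrations were tested in triplicate, corrected by a nonenzymatic blank, with a no-inhibitor reference.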

The target in a further assay is Cholinesterase (Equus caballus, UniProt P81908). As to the kind of experiment: Inhibition of equine serum BChE using butyrylthiocholine iodide as substrate pretreated for 15 mins followed by substrate addition measured for 6 mins by Ellman's method. As to conditions: read-out: IC50. In outline: as §1
Assay [2] relates to Aspergillus brasiliensis. As to the kind of experiment: Antifungal activity against Aspergillus brasiliensis PTCC 5011 assessed as diameter of inhibition zone at 200 ug per disc after 72 hrs by agar disc diffusion method. The assay is classed as functional. In outline:
(§2)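 Agar disc diffusion against mold. Compounds at 20 mg mL⁻¹ in DMSO, filter-sterilised. 6 mm discs carried 10 µl (200 µg per disc), with DMSO discs as negative control. Incubation 72 h at 30 °C. Read-out is growth inhibition zone diameter, mean of 3 repeats (±1 mm).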

In assay [3] the test system is Candida albicans. The assay can be described thus: Antifungal activity against Candida albicans ATCC 10231. In kind it is functional.
The subject of assay [4] is Aspergillus brasiliensis. As to the kind of experiment: Antifungal activity against Aspergillus brasiliensis PTCC 5011. In kind it is functional.
Assay [5] deals with Aspergillus niger. The assay can be described thus: Antifungal activity against Aspergillus niger ATCC 16404 assessed as diameter of inhibition zone at 200 ug per disc after 72 hrs by agar disc diffusion method. In kind it is functional. The procedure, abridged: as §2
The subject of assay [6] is Aspergillus niger. As to the kind of experiment: Antifungal activity against Aspergillus niger ATCC 16404. The assay is classed as functional.
For assay [7], the system named is Bacillus spizizenii. The assay can be described thus: Antibacterial activity against Bacillus subtilis ATCC 6633 assessed as diameter of inhibition zone at 200 ug per disc after 24 hrs by agar disc diffusion method. In kind it is functional. As to conditions: ATCC 6633, 24 h, read-out: DIZ. In outline: (§3)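 Agar disc diffusion. Compounds at 20 mg mL⁻¹ in DMSO, filter-sterilised. 100 µL of 10⁸ CFU mL⁻¹ bacteria spread on nutrient agar. 6 mm discs carried 10 µl (200 µg per disc), with DMSO discs as negative control. Incubation 24 h at 37 °C. Read-out is inhibition zone diameter, mean of 3 repeats (±1 mm).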

Assay [8] has as its system Bacillus spizizenii. The assay can be described thus: Antibacterial activity against Bacillus subtilis ATCC 6633. In kind it is functional.
Assay [9] has as its system Staphylococcus aureus. The assay can be described thus: Antibacterial activity against Staphylococcus aureus ATCC 29737. In kind it is functional.
Assay [10] relates to Candida albicans. As to the kind of experiment: Antifungal activity against Candida albicans ATCC 10231 assessed as diameter of inhibition zone at 200 ug per disc after 48 hrs by agar disc diffusion method. As to conditions: ATCC 10231, 48 h, read-out: DIZ. The assay is classed as functional. The procedure, abridged: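 Yeast tested by agar disc diffusion. Compounds at 20 mg mL⁻¹ in DMSO, filter-sterilised. 6 mm discs carried 10 µl (200 µg per disc), with DMSO discs as negative control. Incubation 48 h at 30 °C. Zone diameter was averaged over 3 repeats (±1 mm).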

The test system of assay [11] is Staphylococcus epidermidis. The assay can be described thus: Antibacterial activity against Staphylococcus epidermidis ATCC 12228 assessed as diameter of inhibition zone at 200 ug per disc after 24 hrs by agar disc diffusion method. In kind it is functional. The following applies: ATCC 12228, 24 h, read-out: DIZ. The procedure, abridged: as §3
For assay [12], the system named is Staphylococcus aureus. The assay can be described thus: Antibacterial activity against Staphylococcus aureus ATCC 29737 assessed as diameter of inhibition zone at 200 ug per disc after 24 hrs by agar disc diffusion method. In kind it is functional. The following applies: ATCC 29737, 24 h, read-out: DIZ. In outline:
as §3

Assay [13] relates to Staphylococcus epidermidis. The assay can be described thus: Antibacterial activity against Staphylococcus epidermidis ATCC 12228. The assay is classed as functional.
The subject of assay [14] is Pseudomonas aeruginosa. The assay can be described thus: Antibacterial activity against Pseudomonas aeruginosa ATCC 27853 assessed as diameter of inhibition zone at 200 ug per disc after 24 hrs by agar disc diffusion method. The assay is classed as functional. As to conditions: ATCC 27853, 24 h, read-out: DIZ. In outline:
as §3

Assay [15] relates to Shigella dysenteriae. As to the kind of experiment: Antibacterial activity against Shigella dysenteriae PTCC 1188 assessed as diameter of inhibition zone at 200 ug per disc after 24 hrs by agar disc diffusion method. The assay is classed as functional. As to conditions: PTCC 1188, 24 h, read-out: DIZ. The procedure, abridged:
as §3

Assay [16] deals with Salmonella paratyphi. As to the kind of experiment: Antibacterial activity against Salmonella paratyphi A serotype ATCC 5702. In kind it is functional. The following applies: Salmonella enterica subsp. enterica serovar Paratyphi A.
The subject of assay [17] is Proteus vulgaris. As to the kind of experiment: Antibacterial activity against Proteus vulgaris PTCC 1182 assessed as diameter of inhibition zone at 200 ug per disc after 24 hrs by agar disc diffusion method. The following applies: PTCC 1182, 24 h, read-out: DIZ. The assay is classed as functional. The procedure, abridged:
as §3

The test system of assay [18] is Shigella dysenteriae. The assay can be described thus: Antibacterial activity against Shigella dysenteriae PTCC 1188. In kind it is functional.
Assay [19] deals with Proteus vulgaris. As to the kind of experiment: Antibacterial activity against Proteus vulgaris PTCC 1182. The assay is classed as functional.
In assay [20] the test system is Salmonella paratyphi. The assay can be described thus: Antibacterial activity against Salmonella paratyphi A serotype ATCC 5702 assessed as diameter of inhibition zone at 200 ug per disc after 24 hrs by agar disc diffusion method. The assay is classed as functional, Salmonella enterica subsp. enterica serovar Paratyphi A. As to conditions: Salmonella enterica, ATCC 5702, 24 h; read-out: DIZ. The procedure, abridged:
as §3

Assay [21] concerns Escherichia coli. The assay can be described thus: Antibacterial activity against Escherichia coli ATCC 10536 assessed as diameter of inhibition zone at 200 ug per disc after 24 hrs by agar disc diffusion method. The assay is classed as functional. The following applies: ATCC 10536, 24 h, read-out: DIZ. In outline: as §3
The subject of assay [22] is Escherichia coli. The assay can be described thus: Antibacterial activity against Escherichia coli ATCC 10536. The assay is classed as functional.
The test system of assay [23] is Klebsiella pneumoniae. As to the kind of experiment: Antibacterial activity against Klebsiella pneumoniae ATCC 10031 assessed as diameter of inhibition zone at 200 ug per disc after 24 hrs by agar disc diffusion method. In kind it is functional. The following applies: ATCC 10031, 24 h, read-out: DIZ. In outline:
as §3

Assay [24] deals with Klebsiella pneumoniae. The assay can be described thus: Antibacterial activity against Klebsiella pneumoniae ATCC 10031. The assay is classed as functional.
In assay [25] the test system is Pseudomonas aeruginosa. The assay can be described thus: Antibacterial activity against Pseudomonas aeruginosa ATCC 27853. The assay is classed as functional.

Chain of Cholinesterase (P81908 whole entry, the tested form may be a part): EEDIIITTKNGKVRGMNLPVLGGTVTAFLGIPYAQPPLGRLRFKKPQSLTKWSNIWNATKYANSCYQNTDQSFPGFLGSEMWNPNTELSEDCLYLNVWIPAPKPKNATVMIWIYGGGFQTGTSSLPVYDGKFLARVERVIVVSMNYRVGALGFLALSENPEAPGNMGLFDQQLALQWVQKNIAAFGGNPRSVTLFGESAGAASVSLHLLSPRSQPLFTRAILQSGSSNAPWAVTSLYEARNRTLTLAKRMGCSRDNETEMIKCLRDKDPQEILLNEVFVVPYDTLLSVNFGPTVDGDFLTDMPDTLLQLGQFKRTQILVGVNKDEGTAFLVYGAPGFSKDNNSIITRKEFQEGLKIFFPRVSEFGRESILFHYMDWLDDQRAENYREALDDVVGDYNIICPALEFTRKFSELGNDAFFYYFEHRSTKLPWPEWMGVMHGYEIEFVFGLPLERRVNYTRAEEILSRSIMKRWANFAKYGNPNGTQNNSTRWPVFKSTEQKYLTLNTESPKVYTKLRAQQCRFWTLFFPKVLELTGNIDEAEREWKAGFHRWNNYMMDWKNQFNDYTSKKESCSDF
Chain of Acetylcholinesterase (Electrophorus electricus) (O42275 24-633 limits assumed): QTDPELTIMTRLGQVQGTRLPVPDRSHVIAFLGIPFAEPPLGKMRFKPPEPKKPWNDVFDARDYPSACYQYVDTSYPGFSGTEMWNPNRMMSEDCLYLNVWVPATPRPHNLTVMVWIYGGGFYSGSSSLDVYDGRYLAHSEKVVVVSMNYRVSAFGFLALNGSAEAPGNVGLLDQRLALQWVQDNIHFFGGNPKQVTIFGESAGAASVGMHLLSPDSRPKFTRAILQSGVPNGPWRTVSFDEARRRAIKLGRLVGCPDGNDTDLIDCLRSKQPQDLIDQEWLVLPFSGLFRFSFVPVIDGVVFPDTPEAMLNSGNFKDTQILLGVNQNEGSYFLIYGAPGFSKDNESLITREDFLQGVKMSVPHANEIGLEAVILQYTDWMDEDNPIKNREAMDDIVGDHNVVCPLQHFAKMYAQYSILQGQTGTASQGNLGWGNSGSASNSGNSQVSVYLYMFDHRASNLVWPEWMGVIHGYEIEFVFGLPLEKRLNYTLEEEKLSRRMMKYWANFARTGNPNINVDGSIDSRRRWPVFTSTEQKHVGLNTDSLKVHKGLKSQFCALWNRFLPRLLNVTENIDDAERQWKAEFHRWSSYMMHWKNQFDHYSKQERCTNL

Consider `COc1cccc(C2CC(c3cc4ccccc4o3)=Nc3ccccc3S2)c1` (stereo not drawn), for which the inhibition entry in [1] was “inactive”. The IC50 on Cholinesterase was 4.1 µM.

Turning to `COc1cccc2cc(C3=Nc4ccccc4SC(c4ccc(O)cc4)C3)oc12` (stereo not drawn), the inhibition entry in assay [1] was “inactive”. On Cholinesterase, the IC50 was found to be 4.1 µM.

Consider `Brc1ccc2oc(C3=Nc4ccccc4SC(c4c[nH]c5ccccc45)C3)cc2c1` (stereo not drawn), for which the inhibition result in [1] was “inactive”. Also, the half-inhibitory concentration (IC50) at Cholinesterase was 28 µM.

For the compound `COc1cccc(C2CC(c3cc4cc(Br)ccc4o3)=Nc3ccccc3S2)c1` (stereo not drawn), the inhibition entry in assay [1] is “inactive”. Besides, the IC50 on Cholinesterase turned out to be 1 µM.

NYSTATIN: the inhibition zone (IZ) in the assay with Aspergillus brasiliensis [2] amounted to 23 mm; in the assay with Aspergillus niger [5] it was 27 mm. In addition, the values for the minimal inhibitory concentration (MIC) with Candida albicans [3], against Aspergillus brasiliensis [4] and against Aspergillus niger [6] were 0.125 mg/L, 0.5 mg/L and 0.25 mg/L, respectively.

For `c1ccc2c(c1)N=C(c1cc3ccccc3o1)CC(c1cccc3ccccc13)S2` (stereo not drawn), the zone of inhibition at 200 µg/disc in the assay on Aspergillus brasiliensis [2] (PTCC 5011, 72 h, read-out: DIZ) was < 6 mm; with Bacillus spizizenii [7] it was < 6 mm; in the assay on Candida albicans [10] it was 14 mm; in the assay with Aspergillus niger [5] (ATCC 16404, 72 h, read-out: DIZ), < 6 mm; in [11], 9 mm; in the assay on Staphylococcus aureus [12], 10 mm. For the same compound, the MIC result in the assay on Bacillus spizizenii [8], in the assay with Aspergillus brasiliensis [4] and in the assay on Aspergillus niger [6] was “inactive” throughout. Besides, the minimum inhibitory concentration (MIC) against Candida albicans [3] was determined as 25 mg/L (≈ 61.6 µM); against Staphylococcus aureus [9], 5 mg/L (≈ 12.3 µM); in assay [13], 5 mg/L (≈ 12.3 µM). Also, the inhibition entry in assay [1] was “inactive”. Moreover, on Cholinesterase, the half-maximal inhibitory concentration (IC50) is 63 µM.

As to `COc1ccccc1C1CC(c2cc3cc(Br)ccc3o2)=Nc2ccccc2S1` (stereo not drawn), in assay [1], the inhibition entry is “inactive”. Also, at Cholinesterase, the IC50 stood at 1.8 µM.

With `COc1ccc(C2CC(c3cc4cc(Br)ccc4o3)=Nc3ccccc3S2)cc1` (stereo not drawn), the inhibition result in assay [1] is “inactive”. Moreover, the half-maximal inhibitory concentration (IC50) on Cholinesterase was determined as 1 µM.

Take `CO[C@H]1/C=C/O[C@@]2(C)Oc3c(C)c(O)c4c(O)c(c(/C=N/N5CCN(C)CC5)c(O)c4c3C2=O)NC(=O)/C(C)=C\C=C\[C@H](C)[C@H](O)[C@@H](C)[C@@H](O)[C@@H](C)[C@H](OC(C)=O)[C@@H]1C` [RIFAMPIN]: the zone of inhibition at 200 µg/disc in the assay with Pseudomonas aeruginosa [14] is < 6 mm; in the assay on Shigella dysenteriae [15], 8 mm; in the assay with Proteus vulgaris [17], 10 mm; in the assay on Bacillus spizizenii [7], 13 mm; in the assay with Salmonella paratyphi [20], < 6 mm; with Escherichia coli [21] it was 11 mm. In addition, the zone of inhibition at 200 µg/disc in assay [11] is 40 mm; with Klebsiella pneumoniae [23] it was 7 mm; with Staphylococcus aureus [12] it was 10 mm. Also, the MIC entry with Salmonella paratyphi [16] and in the assay on Pseudomonas aeruginosa [25] was “inactive” throughout. Also, the MIC against Shigella dysenteriae [18] is 0.25 mg/L (≈ 0.304 µM); in the assay on Proteus vulgaris [19], 0.125 mg/L (≈ 0.152 µM); in the assay on Bacillus spizizenii [8], 0.125 mg/L (≈ 0.152 µM); with Staphylococcus aureus [9], 0.25 mg/L (≈ 0.304 µM); in the assay on Escherichia coli [22], 0.5 mg/L (≈ 0.608 µM); in [13], 0.25 mg/L (≈ 0.304 µM). The compound also registered a minimal inhibitory concentration (MIC) against Klebsiella pneumoniae [24] of 0.25 mg/L (≈ 0.304 µM).

As to `Oc1ccc(C2CC(c3cc4ccccc4o3)=Nc3ccccc3S2)cc1` (stereo not drawn), in assay [1], the inhibition result is “inactive”. At Cholinesterase, the IC50 amounted to 14 µM.

Take `Oc1ccc(C2CC(c3cc4cc(Br)ccc4o3)=Nc3ccccc3S2)cc1` (stereo not drawn): in assay [1], the inhibition result is “inactive”. Also, on Cholinesterase, the concentration for half-maximal inhibition (IC50) was determined as 6.5 µM.
